This is an account of results in ChEMBL document CHEMBL4184273, “Discovery of chromenes as inhibitors of macrophage migration inhibitory factor” (Bioorg Med Chem, 2018).

Test [1] concerns the target T1, Macrophage migration inhibitory factor (Homo sapiens) (UniProt P14174).
T1 sequence (whole entry): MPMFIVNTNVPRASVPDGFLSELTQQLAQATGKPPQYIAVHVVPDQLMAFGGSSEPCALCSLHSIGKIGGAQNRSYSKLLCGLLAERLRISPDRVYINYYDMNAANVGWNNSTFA
The test is described as follows: Inhibition of recombinant His-tagged MIF tautomerase activity (unknown origin) at 25 uM using 4-HPP as substrate relative to control. An outline of the steps:
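Single-point screen at final inhibitor 25 µM in 5% DMSO (from 10 mM DMSO stocks diluted in 0.4 M boric acid pH 6.2). MIF final 340 nM; reaction started with 4-HPP (final 0.5 mM; pre-equilibrated overnight in 50 mM ammonium acetate pH 6.0). Absorbance at 306 nm followed over time. Vehicle control 5% DMSO; no-MIF negative control. Mean of at least 2 independent experiments.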

For test [2], the target named is T1, Macrophage migration inhibitory factor (Homo sapiens). The test is described as follows: (§1) Inhibition of recombinant His-tagged MIF tautomerase activity (unknown origin) using 4-HPP as substrate pretreated for 2 mins followed by substrate addition. An outline of the steps: (§2)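 Time-dependence test: inhibitor (125–0 µM, 1.6-fold series in 5% DMSO) preincubated with MIF (340 nM) for 2 or 40 min before 4-HPP was added (final 0.5 mM). IC50 curves were built from the 306 nm absorbance increase in boric acid pH 6.2, and the two preincubation times were compared.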

The target is the same in test [3]. The test can be described thus: Time-dependent inhibition of recombinant His-tagged MIF tautomerase activity (unknown origin) using 4-HPP as substrate. Put shortly:
as §2

In test [4] the target is T2, Macrophage migration inhibitory factor (Homo sapiens, UniProt P14174).
T2 sequence (P14174 whole entry): T1 sequence (whole entry)
The test is described as follows: Inhibition of recombinant His-tagged MIF tautomerase activity (unknown origin) using 4-HPP as substrate.

For test [5], the target named is T1, Macrophage migration inhibitory factor (Homo sapiens). The test is described as follows: (§3) Inhibition of recombinant His-tagged MIF tautomerase activity (unknown origin) using 4-HPP as substrate pretreated for 40 mins followed by substrate addition. Put shortly:
as §2

Test [6] has the same target. The test can be described thus: Reversible inhibition of recombinant His-tagged MIF tautomerase activity (unknown origin) assessed as recovery of enzyme activity at 125 uM using 4-HPP as substrate by substrate dilution method. Put shortly:
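Jump-dilution: MIF (34 µM) was mixed with inhibitor (125 µM, 5% DMSO), then diluted 100-fold into 4-HPP (0.5 mM) in boric acid. Absorbance at 306 nm was plotted against time to follow activity recovery. The control was treated the same way with 5% DMSO and no inhibitor.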

The target of test [7] is T2, Macrophage migration inhibitory factor. The test is described as §1. Put shortly:
as §2

The target is the same in test [8]. The description is as §3. An outline of the steps: as §2

Calls of active or inactive are those of the source. No cut-off for these calls is given here.

As to `CCOc1ccc2c(c1)OC(N)=C1C(=O)N(Cc3cccc4ccccc34)C(=O)CC12` (stereo not given), the inhibition in test [1] was 50%. As for `Cc1ccc2c(c1)C1CC(=O)N(Cc3ccco3)C(=O)C1=C(N)O2` (stereo not given), the inhibition in test [1] worked out at 15%. Still for that read-out and setting: then `CCOCCN1C(=O)CC2C(=C(N)Oc3cc(OCc4ccc(Cl)cc4)ccc32)C1=O` (stereo not given), with 10%.

Regarding `COc1ccc2c(c1)OC(N)=C1C(=O)N(CC(C)C)C(=O)CC12` (stereo not given), in test [1], the inhibition stood at 15%. Still for that read-out and setting: as for `Cc1ccc2c(c1)OC(N)=C1C(=O)N(Cc3cccc4ccccc34)C(=O)CC12` (stereo not given), the figure is 35%.

In the case of `Cc1ccc2c(c1)OC(N)=C1C(=O)N(CCc3c[nH]c4ccccc34)C(=O)CC12` (stereo not given), the inhibition result in test [2] and in test [5] was “Active” each time. In addition, the TDI entry in test [3] is “inactive”. Besides, the 50% inhibitory concentration (IC50) in test [4] came to 6.2 µM. Moreover, the inhibition in test [1] stood at 55%.

Regarding `CCOc1ccc2c(c1)OC(N)=C1C(=O)N(Cc3ccc(N)cc3)C(=O)CC12` (stereo not given), the inhibition in test [1] is 0%.

Regarding `NC1=C2C(=O)N(CCc3c[nH]c4ccccc34)C(=O)CC2c2ccccc2O1` (stereo not given), the inhibition in test [1] worked out at 15%. As to `Cc1ccc2c(c1)OC(N)=C1C(=O)N(CCCN(C)C)C(=O)CC12` (stereo not given), the inhibition in test [1] stood at 0%. Regarding `Cc1ccc2c(c1)OC(N)=C1C(=O)N(Cc3ccncc3)C(=O)CC12` (stereo not given), in test [1], the inhibition stood at 0%.

`COc1ccc2c(c1)OC(N)=C1C(=O)N(CCCN3CCOCC3)C(=O)CC12` (stereo not given): the inhibition in test [1] amounted to 0%.

As to `COc1ccc2c(c1)OC(N)=C1C(=O)N(Cc3ccncc3)C(=O)CC12` (stereo not given), the inhibition in test [1] is 0%. The same measure, in the same setting: as for `C#CCN1C(=O)CC2C(=C(N)Oc3cc(C)ccc32)C1=O` (stereo not given), the figure is 0%. On to `Cc1ccc2c(c1)OC(N)=C1C(=O)N(CCc3ccc(Cl)cc3Cl)C(=O)CC12` (stereo not given), for which the inhibition in test [1] amounted to 20%. `NC1=C2C(=O)N(CCO)C(=O)CC2c2ccccc2O1` (stereo not given): the inhibition in test [1] came out at 0%.

In the case of `NC1=C2C(=O)N(Cc3ccncc3)C(=O)CC2c2ccc(OCc3ccc(Cl)cc3)cc2O1` (stereo not given), the inhibition in test [1] stood at 15%. For the compound `Cc1ccc2c(c1)C1CC(=O)N(CCN3CCOCC3)C(=O)C1=C(N)O2` (stereo not given), the inhibition in test [1] turned out to be 0%. Same read-out and setting: as for `COc1ccc2c(c1)OC(N)=C1C(=O)N(CCc3cccs3)C(=O)CC12` (stereo not given), the figure is 15%. `NC1=C2C(=O)N(CCc3c[nH]c4ccccc34)C(=O)CC2c2ccc(OCc3ccc(Cl)cc3)cc2O1` (stereo not given): in test [4], the IC50 amounted to 8 µM. Also, the inhibition in test [1] is 70%. On to `NC1=C2C(=O)N(Cc3ccc(N)cc3)C(=O)CC2c2ccc(OCc3ccc(Cl)cc3)cc2O1` (stereo not given), for which the inhibition in test [1] was determined as 45%. `CCCCCCCCCCCCN1C(=O)CC2C(=C(N)Oc3ccccc32)C1=O` (stereo not given): the inhibition entry in test [6] was “Active”. For the same compound, the IC50 was determined as 13.5 µM in test [7], 18 µM in test [4] and 13.8 µM in test [8]. In test [3], the TDI entry was “inactive”. Further, the inhibition in test [1] came to 60%.

Consider `Cc1ccc2c(c1)C1CC(=O)N(CCc3ccc(Cl)cc3Cl)C(=O)C1=C(N)O2` (stereo not given), for which the inhibition in test [1] turned out to be 20%. The same measure, in the same setting: then `Cc1ccc2c(c1)C1CC(=O)N(Cc3ccc(N)cc3)C(=O)C1=C(N)O2` (stereo not given), with 10%; and `CCOc1ccc2c(c1)OC(N)=C1C(=O)N(Cc3ccncc3)C(=O)CC12` (stereo not given), with 0%; and `CCOc1ccc2c(c1)OC(N)=C1C(=O)N(CC(C)C)C(=O)CC12` (stereo not given), with 10%. `CCCCCCCCCCCCN1C(=O)CC2C(=C(N)Oc3ccc(C)cc32)C1=O` (stereo not given): the inhibition in test [1] came to 50%. Consider `Cc1ccc2c(c1)OC(N)=C1C(=O)N(Cc3ccc(N)cc3)C(=O)CC12` (stereo not given), for which the inhibition in test [1] amounted to 0%.

In the case of `COc1ccc2c(c1)OC(N)=C1C(=O)N(CCO)C(=O)CC12` (stereo not given), the inhibition in test [1] was found to be 0%. Consider `C=CCN1C(=O)CC2C(=C(N)Oc3cc(OCc4ccc(Cl)cc4)ccc32)C1=O` (stereo not given), for which the inhibition in test [1] turned out to be 10%. As to `CCOc1ccc2c(c1)OC(N)=C1C(=O)N(CCCN3CCOCC3)C(=O)CC12` (stereo not given), the inhibition in test [1] turned out to be 0%. The same measure, in the same setting: as for `COc1ccc2c(c1)OC(N)=C1C(=O)N(Cc3ccco3)C(=O)CC12` (stereo not given), the figure is 0%; as for `COCCCN1C(=O)CC2C(=C(N)Oc3cc(OC)ccc32)C1=O` (stereo not given), 0%; as for `CCN(CC)CCCN1C(=O)CC2C(=C(N)Oc3ccc(C)cc32)C1=O` (stereo not given), 0%. For `Cc1ccc2c(c1)C1CC(=O)N(CCO)C(=O)C1=C(N)O2` (stereo not given), the inhibition in test [1] was 0%.

`CC(C)CN1C(=O)CC2C(=C(N)Oc3cc(OCc4ccc(Cl)cc4)ccc32)C1=O` (stereo not given): the inhibition in test [1] came out at 40%.

Consider `COc1ccc2c(c1)OC(N)=C1C(=O)N(CCCN(C)C)C(=O)CC12` (stereo not given), for which, in test [1], the inhibition stood at 0%. On to `Cc1ccc2c(c1)C1CC(=O)N(CCc3cccs3)C(=O)C1=C(N)O2` (stereo not given), for which, in test [1], the inhibition turned out to be 10%. As to `C#CCN1C(=O)CC2C(=C(N)Oc3cc(OC)ccc32)C1=O` (stereo not given), in test [1], the inhibition is 0%. Still for that read-out and setting: then `CCOc1ccc2c(c1)OC(N)=C1C(=O)N(Cc3cccnc3)C(=O)CC12` (stereo not given), with 10%; and `COc1ccc2c(c1)OC(N)=C1C(=O)N(Cc3cccc4ccccc34)C(=O)CC12` (stereo not given), with 25%. Turning to `Cc1ccc2c(c1)C1CC(=O)N(Cc3ccncc3)C(=O)C1=C(N)O2` (stereo not given), the inhibition in test [1] is 0%. On to `CCCCCCCCCCCCN1C(=O)CC2C(=C(N)Oc3cc(OCc4ccc(Cl)cc4)ccc32)C1=O` (stereo not given), for which the IC50 in test [4] amounted to 7.1 µM. In addition, the inhibition in test [1] came out at 80%. In the case of `Cc1ccc2c(c1)OC(N)=C1C(=O)N(CCc3ccc(Cl)cc3)C(=O)CC12` (stereo not given), the inhibition in test [1] was 5%. With `CCCCCCCCCCCCN1C(=O)CC2C(=C(N)Oc3cc(OCC)ccc32)C1=O` (stereo not given), the IC50 in test [4] came to 21 µM. Further, the inhibition in test [1] stood at 60%. Turning to `COCCN1C(=O)CC2C(=C(N)Oc3cc(C)ccc32)C1=O` (stereo not given), the inhibition in test [1] is 0%. As to `NC1=C2C(=O)N(Cc3ccco3)C(=O)CC2c2ccccc2O1` (stereo not given), the inhibition in test [1] was 0%.

Regarding `NC1=C2C(=O)N(CCc3ccc(Cl)cc3)C(=O)CC2c2ccccc2O1` (stereo not given), in test [1], the inhibition was found to be 15%. The same measure, in the same setting: then `Cc1ccc2c(c1)C1CC(=O)N(CC(C)C)C(=O)C1=C(N)O2` (stereo not given), with 0%.

On to `NC1=C2C(=O)N(CCc3ccc(Cl)cc3)C(=O)CC2c2ccc(OCc3ccc(Cl)cc3)cc2O1` (stereo not given), for which, in test [4], the IC50 stood at 13 µM. In addition, the inhibition in test [1] was determined as 80%.

For the compound `CCOc1ccc2c(c1)OC(N)=C1C(=O)N(CCc3ccc(Cl)cc3Cl)C(=O)CC12` (stereo not given), in test [1], the inhibition worked out at 30%. For `COc1ccc2c(c1)OC(N)=C1C(=O)N(Cc3ccc(N)cc3)C(=O)CC12` (stereo not given), the inhibition in test [1] is 0%.

`NC1=C2C(=O)N(Cc3ccc(N)cc3)C(=O)CC2c2ccccc2O1` (stereo not given): in test [1], the inhibition was determined as 0%. As for `CCOc1ccc2c(c1)OC(N)=C1C(=O)N(CCc3c[nH]c4ccccc34)C(=O)CC12` (stereo not given), in test [1], the inhibition came to 10%. In the case of `Cc1ccc2c(c1)C1CC(=O)N(CCc3c[nH]c4ccccc34)C(=O)C1=C(N)O2` (stereo not given), the inhibition in test [1] was 25%. The same measure, in the same setting: as for `CCOCCN1C(=O)CC2C(=C(N)Oc3cc(OCC)ccc32)C1=O` (stereo not given), the figure is 0%; as for `COc1ccc2c(c1)OC(N)=C1C(=O)N(Cc3cccnc3)C(=O)CC12` (stereo not given), 0%. Same read-out and setting: as for `Cc1ccc2c(c1)C1CC(=O)N(Cc3cccnc3)C(=O)C1=C(N)O2` (stereo not given), the figure is 0%.
